{
  "source": "ChEMBL document CHEMBL2331220",
  "about": "“Benzimidazole clubbed with triazolo-thiadiazoles and triazolo-thiadiazines: new anticancer agents” (2013)",
  "type_in_all_cases": "functional",
  "key": {"UO-31 [1]": {"test_system": "UO-31", "test": "Cytotoxicity against human UO31 cells assessed as cell growth at 10 uM after 48 hrs by SRB assay relative to control", "conditions": "UO-31, 48 h, read-out: Activity", "how_it_was_run": "(§1)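 NCI single-dose primary screen: compound added at 1 × 10⁻⁵ M, cultures incubated 48 h. Protein stained with sulforhodamine B. Result given as percent growth of treated cells relative to untreated controls, where negative values mean cell kill.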"}, "UO-31 [2]": {"test_system": "UO-31", "test": "Growth inhibition of human UO31 cells at 10 uM after 48 hrs by SRB assay relative to control", "conditions": "UO-31, 48 h, read-out: GI", "how_it_was_run": "as §1"}, "T47D": {"test_system": "T47D", "test": "Cytotoxicity against human T47D cells assessed as cell growth at 10 uM after 48 hrs by SRB assay relative to control", "conditions": "read-out: Activity", "how_it_was_run": "as §1"}, "HOP-62 [3]": {"test_system": "HOP-62", "test": "Growth inhibition of human HOP62 cells at 10 uM after 48 hrs by SRB assay relative to control", "conditions": "HOP-62, 48 h, read-out: GI", "how_it_was_run": "as §1"}, "HOP-62 [4]": {"test_system": "HOP-62", "test": "Cytotoxicity against human HOP62 cells assessed as cell growth at 10 uM after 48 hrs by SRB assay relative to control", "conditions": "HOP-62, 48 h, read-out: Activity", "how_it_was_run": "(§2)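 Single-dose NCI screen. Compound was added at 1 × 10^-5 M and cultures were incubated 48 h. End point was sulforhodamine B protein staining, reported as percent growth of treated cells versus untreated control cells.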"}, "NCI-H522 [5]": {"test_system": "NCI-H522", "test": "Cytotoxicity against human NCI-H522 cells assessed as cell growth at 10 uM after 48 hrs by SRB assay relative to control", "conditions": "NCI-H522, 48 h, read-out: Activity", "how_it_was_run": "as §2"}, "NCI-H522 [6]": {"test_system": "NCI-H522", "test": "Growth inhibition of human NCI-H522 cells at 10 uM after 48 hrs by SRB assay relative to control", "conditions": "NCI-H522, 48 h, read-out: GI", "how_it_was_run": "as §1"}, "NCI-H322M": {"test_system": "NCI-H322M", "test": "Cytotoxicity against human NCI-H322M cells assessed as cell growth at 10 uM after 48 hrs by SRB assay relative to control", "conditions": "read-out: Activity", "how_it_was_run": "as §2"}, "IGROV-1": {"test_system": "IGROV-1", "test": "Growth inhibition of human IGROV1 cells at 10 uM after 48 hrs by SRB assay relative to control", "conditions": "IGROV-1, 48 h, read-out: GI", "how_it_was_run": "as §1"}, "HOP-92": {"test_system": "HOP-92", "test": "Cytotoxicity against human HOP92 cells assessed as cell growth at 10 uM after 48 hrs by SRB assay relative to control", "conditions": "HOP-92, 48 h, read-out: Activity", "how_it_was_run": "as §2"}, "MCF7 [7]": {"test_system": "MCF7", "test": "Cytotoxicity against human MCF7 cells assessed as cell growth at 10 uM after 48 hrs by SRB assay relative to control", "conditions": "MCF7, 48 h, read-out: Activity", "how_it_was_run": "as §2"}, "MCF7 [8]": {"test_system": "MCF7", "test": "Growth inhibition of human MCF7 cells at 10 uM after 48 hrs by SRB assay relative to control", "conditions": "MCF7, 48 h, read-out: GI", "how_it_was_run": "as §1"}},
  "data": [
    {"smiles": "COc1ccc(-c2nn3c(CCC(=O)c4nc5ccccc5[nH]4)nnc3s2)cc1", "values": [
      {"measurement": "growth at 10 µM", "setting": "UO-31 [1]", "result": 69.6, "unit": "%"}
    ]},
    {"smiles": "O=C(CCc1nnc2sc(-c3ccc(O)cc3)nn12)c1nc2ccccc2[nH]1", "values": [
      {"measurement": "growth at 10 µM", "setting": "UO-31 [1]", "result": 67.7, "unit": "%"},
      {"measurement": "inhibition of growth at 10 µM", "setting": "UO-31 [2]", "result": "≤ 32", "unit": "%"}
    ]},
    {"smiles": "O=C(CCc1nnc2sc(CCl)nn12)c1nc2ccccc2[nH]1", "values": [
      {"measurement": "growth at 10 µM", "setting": "UO-31 [1]", "result": 83.9, "unit": "%"}
    ]},
    {"smiles": "NCCCc1nn2c(CCC(=O)c3nc4ccccc4[nH]3)nnc2s1", "values": [
      {"measurement": "growth at 10 µM", "setting": "UO-31 [1]", "result": 73.8, "unit": "%"}
    ]},
    {"smiles": "O=C(CCc1nnc2sc(S)nn12)c1nc2ccccc2[nH]1", "values": [
      {"measurement": "growth at 10 µM", "setting": "UO-31 [1]", "result": 76.6, "unit": "%"}
    ]},
    {"smiles": "O=C(CCc1nnc2sc(Nc3ccc(Cl)cc3)nn12)c1nc2ccccc2[nH]1", "values": [
      {"measurement": "growth at 10 µM", "setting": "UO-31 [1]", "result": 64.2, "unit": "%"},
      {"measurement": "inhibition of growth at 10 µM", "setting": "UO-31 [2]", "result": "≤ 32", "unit": "%"}
    ]},
    {"smiles": "NC1=Nn2c(CCC(=O)c3nc4ccccc4[nH]3)nnc2SC1", "values": [
      {"measurement": "growth at 10 µM", "setting": "UO-31 [1]", "result": 80.4, "unit": "%"}
    ]},
    {"smiles": "O=C(CCc1nnc2n1N=C(O)CS2)c1nc2ccccc2[nH]1", "values": [
      {"measurement": "growth at 10 µM", "setting": "UO-31 [1]", "result": 79.8, "unit": "%"}
    ]},
    {"smiles": "CCOC1=Nn2c(CCC(=O)c3nc4ccccc4[nH]3)nnc2SC1", "values": [
      {"measurement": "growth at 10 µM", "setting": "UO-31 [1]", "result": 80.3, "unit": "%"}
    ]},
    {"smiles": "O=C(CCc1nnc2n1N=C(Cl)CS2)c1nc2ccccc2[nH]1", "values": [
      {"measurement": "growth at 10 µM", "setting": "UO-31 [1]", "result": 78.9, "unit": "%"}
    ]},
    {"smiles": "Cc1nn2c(CCC(=O)c3nc4ccccc4[nH]3)nnc2s1", "values": [
      {"measurement": "growth at 10 µM", "setting": "T47D", "result": 84.2, "unit": "%"}
    ]},
    {"smiles": "O=C(CCc1nnc2sc(CCCl)nn12)c1nc2ccccc2[nH]1", "values": [
      {"measurement": "growth at 10 µM", "setting": "UO-31 [1]", "result": 80.1, "unit": "%"}
    ]},
    {"smiles": "CCOc1nn2c(CCC(=O)c3nc4ccccc4[nH]3)nnc2s1", "values": [
      {"measurement": "inhibition of growth at 10 µM", "setting": "HOP-62 [3]", "result": "≤ 32", "unit": "%"},
      {"measurement": "growth at 10 µM", "setting": "HOP-62 [4]", "result": 28.7, "unit": "%"}
    ]},
    {"smiles": "O=C(CCc1nnc2sc(C(c3ccccc3)c3ccccc3)nn12)c1nc2ccccc2[nH]1", "values": [
      {"measurement": "growth at 10 µM", "setting": "NCI-H522 [5]", "result": 30.2, "unit": "%"},
      {"measurement": "inhibition of growth at 10 µM", "setting": "NCI-H522 [6]", "result": "≤ 32", "unit": "%"}
    ]},
    {"smiles": "N#CCc1nn2c(CCC(=O)c3nc4ccccc4[nH]3)nnc2s1", "values": [
      {"measurement": "growth at 10 µM", "setting": "UO-31 [1]", "result": 75.5, "unit": "%"}
    ]},
    {"smiles": "C=Cc1nn2c(CCC(=O)c3nc4ccccc4[nH]3)nnc2s1", "values": [
      {"measurement": "growth at 10 µM", "setting": "UO-31 [1]", "result": 76.2, "unit": "%"}
    ]},
    {"smiles": "O=C(CCc1nnc2sc(-c3ccccc3S)nn12)c1nc2ccccc2[nH]1", "values": [
      {"measurement": "growth at 10 µM", "setting": "NCI-H322M", "result": 73.9, "unit": "%"}
    ]},
    {"smiles": "C/C=C\\c1nn2c(CCC(=O)c3nc4ccccc4[nH]3)nnc2s1", "values": [
      {"measurement": "growth at 10 µM", "setting": "UO-31 [1]", "result": 54.9, "unit": "%"},
      {"measurement": "inhibition of growth at 10 µM", "setting": "IGROV-1", "result": "≤ 32", "unit": "%"}
    ]},
    {"smiles": "O=C(CCc1nnc2sc(-c3ccccc3O)nn12)c1nc2ccccc2[nH]1", "values": [
      {"measurement": "growth at 10 µM", "setting": "UO-31 [1]", "result": 51.3, "unit": "%"},
      {"measurement": "inhibition of growth at 10 µM", "setting": "IGROV-1", "result": "≤ 32", "unit": "%"}
    ]},
    {"smiles": "O=C(CCc1nnc2sc(CS)nn12)c1nc2ccccc2[nH]1", "values": [
      {"measurement": "growth at 10 µM", "setting": "UO-31 [1]", "result": 79.4, "unit": "%"}
    ]},
    {"smiles": "O=C(CCc1nnc(S)o1)c1nc2ccccc2[nH]1", "values": [
      {"measurement": "growth at 10 µM", "setting": "HOP-92", "result": 69.4, "unit": "%"}
    ]},
    {"smiles": "Nc1ccccc1-c1nn2c(CCC(=O)c3nc4ccccc4[nH]3)nnc2s1", "values": [
      {"measurement": "growth at 10 µM", "setting": "MCF7 [7]", "result": 62, "unit": "%"},
      {"measurement": "inhibition of growth at 10 µM", "setting": "MCF7 [8]", "result": "≤ 32", "unit": "%"}
    ]},
    {"smiles": "O=C(CCc1nnc2sc(Cc3ccccc3Cl)nn12)c1nc2ccccc2[nH]1", "values": [
      {"measurement": "growth at 10 µM", "setting": "UO-31 [1]", "result": 63, "unit": "%"},
      {"measurement": "inhibition of growth at 10 µM", "setting": "UO-31 [2]", "result": "≤ 32", "unit": "%"}
    ]},
    {"smiles": "O=C(CCc1nnc2sc(COc3ccccc3)nn12)c1nc2ccccc2[nH]1", "values": [
      {"measurement": "growth at 10 µM", "setting": "UO-31 [1]", "result": 64.3, "unit": "%"},
      {"measurement": "inhibition of growth at 10 µM", "setting": "UO-31 [2]", "result": "≤ 32", "unit": "%"}
    ]}
  ]
}
